Reference: ChEMBL document CHEMBL1148053, “(+)-(S)-dihydroaeruginoic acid, an inhibitor of Septoria tritici and other phytopathogenic fungi and bacteria, produced by Pseudomonas fluorescens” (1994)

Legend:
[1] = test system: Rhizoctonia solani; test: Antifungal activity against Rhizoctonia solani DL5588 assessed as colony reduction at 100 ug/disk after 2 to 6 days by paper disk agar diffusion method relative to control; format: functional; design: scale not given: the % may be the effect or the level left
Summary of the method: (§1)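 Tested on one-fourth-strength potato dextrose agar. A 5-mm mycelial agar plug from the colony edge was placed at the dish centre. A 6-mm disc with the compound in Me₂CO and an Me₂CO-only control disc were set on opposite sides, each 30 mm from the plug. After 2-6 days, colony radii were measured along the line joining the discs. Values are the mean of nine (3 weighings × 3 discs), analysed by two-way ANOVA.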

[2] = test system: Rhizoctonia solani; test: Antifungal activity against Rhizoctonia solani DL5588 assessed as colony reduction at 200 ug/disk after 2 to 6 days by paper disk agar diffusion method relative to control; format: functional; design: scale not given: the % may be the effect or the level left; summary of the method: as §1
[3] = test system: Globisporangium ultimum; test: Antifungal activity against Pythium ultimum RG-5601 assessed as colony reduction at 100 ug/disk after 2 to 6 days by paper disk agar diffusion method relative to control; format: functional; design: scale not given: the % may be the effect or the level left
Summary of the method: (§2)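 Paper-disc agar-diffusion on one-fourth-strength PDA. Mycelial agar plug (5 mm) from culture edge placed at plate centre; 6-mm disc loaded with compound in Me2CO and Me2CO-only control disc set on opposite sides, each 30 mm from plug. After 2-6 days (per growth rate), colony radii measured along line joining disc centres. Three separate weighings × three discs (nine) per organism; two-way ANOVA.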

[4] = test system: Globisporangium ultimum; test: Antifungal activity against Pythium ultimum RG-5601 assessed as colony reduction at 200 ug/disk after 2 to 6 days by paper disk agar diffusion method relative to control; format: functional; design: scale not given: the % may be the effect or the level left; summary of the method: as §2
[5] = test system: Botrytis cinerea; test: Antifungal activity against Botrytis cinerea DL6050 assessed as colony reduction at 100 ug/disk after 2 to 6 days by paper disk agar diffusion method relative to control; format: functional; design: scale not given: the % may be the effect or the level left; summary of the method: as §1
[6] = test system: Botrytis cinerea; test: Antifungal activity against Botrytis cinerea DL6050 assessed as colony reduction at 200 ug/disk after 2 to 6 days by paper disk agar diffusion method relative to control; format: functional; design: scale not given: the % may be the effect or the level left; summary of the method: as §1
[7] = test system: Athelia rolfsii; test: Antifungal activity against Sclerotium rolfsii RG-1984 assessed as colony reduction at 100 ug/disk after 2 to 6 days by paper disk agar diffusion method relative to control; format: functional, Agroathelia rolfsii; design: scale not given: the % may be the effect or the level left; summary of the method: as §2
[8] = test system: Athelia rolfsii; test: Antifungal activity against Sclerotium rolfsii RG-1984 assessed as colony reduction at 200 ug/disk after 2 to 6 days by paper disk agar diffusion method relative to control; format: functional, Agroathelia rolfsii; design: scale not given: the % may be the effect or the level left; summary of the method: as §2
[9] = test system: Colletotrichum gloeosporioides; test: Antifungal activity against Colletotrichum gloeosporioides DL5605 assessed as colony reduction at 100 ug/disk after 2 to 6 days by paper disk agar diffusion method relative to control; format: functional; design: scale not given: the % may be the effect or the level left; summary of the method: as §1
[10] = test system: Colletotrichum gloeosporioides; test: Antifungal activity against Colletotrichum gloeosporioides DL5605 assessed as colony reduction at 200 ug/disk after 2 to 6 days by paper disk agar diffusion method relative to control; format: functional; design: scale not given: the % may be the effect or the level left; summary of the method: as §1
[11] = test system: Fusarium oxysporum; test: Antifungal activity against Fusarium oxysporum Fo0593-22 assessed as colony reduction at 100 ug/disk after 2 to 6 days by paper disk agar diffusion method relative to control; format: functional; design: scale not given: the % may be the effect or the level left; summary of the method: as §1
[12] = test system: Fusarium oxysporum; test: Antifungal activity against Fusarium oxysporum Fo0593-22 assessed as colony reduction at 200 ug/disk after 2 to 6 days by paper disk agar diffusion method relative to control; format: functional; design: scale not given: the % may be the effect or the level left; summary of the method: as §1
[13] = test system: Bacillus subtilis; test: Antibacterial activity against Bacillus subtilis Bs1091 at 100 ug/disk by paper disk agar diffusion method; format: functional; conditions: read-out: IZ
Summary of the method: (§3)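 Paper-disc agar-diffusion assay on Luria agar (tryptone, yeast extract, NaCl, agar), the medium used for maintaining and testing the bacteria. The compound was dissolved in Me₂CO and absorbed onto 6-mm paper discs at the stated amount per disc. Three separately weighed solutions were used, with three discs each, giving nine measurements per organism.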

[14] = test system: Bacillus subtilis; test: Antibacterial activity against Bacillus subtilis Bs1091 at 200 ug/disk by paper disk agar diffusion method; format: functional; conditions: read-out: IZ; summary of the method: as §3
[15] = test system: Pantoea agglomerans; test: Antibacterial activity against Erwinia herbicola SM-824 at 100 ug/disk by paper disk agar diffusion method; format: functional; conditions: read-out: IZ; summary of the method: as §3
[16] = test system: Pantoea agglomerans; test: Antibacterial activity against Erwinia herbicola SM-824 at 200 ug/disk by paper disk agar diffusion method; format: functional; conditions: read-out: IZ; summary of the method: as §3
[17] = test system: Staphylococcus; test: Antibacterial activity against Staphylococcus albus Sal1091-4 at 100 ug/disk by paper disk agar diffusion method; format: functional; conditions: read-out: IZ; summary of the method: as §3
[18] = test system: Staphylococcus; test: Antibacterial activity against Staphylococcus albus Sal1091-4 at 200 ug/disk by paper disk agar diffusion method; format: functional; conditions: read-out: IZ; summary of the method: as §3
[19] = test system: Pseudomonas fluorescens; test: Antibacterial activity against Pseudomonas fluorescens PFM2 at 100 ug/disk by paper disk agar diffusion method; format: functional; conditions: read-out: IZ; summary of the method: as §3
[20] = test system: Pseudomonas fluorescens; test: Antibacterial activity against Pseudomonas fluorescens PFM2 at 200 ug/disk by paper disk agar diffusion method; format: functional; conditions: read-out: IZ; summary of the method: as §3
[21] = test system: Zymoseptoria tritici; test: Antifungal activity against Septoria tritici ISR-SE93 assessed as diameter of zone of inhibition at 100 ug/disk after 2 to 6 days by paper disk agar diffusion method; conditions: read-out: IZ
[22] = test system: Zymoseptoria tritici; test: Antifungal activity against Septoria tritici ISR-SE93 assessed as diameter of zone of inhibition at 200 ug/disk after 2 to 6 days by paper disk agar diffusion method; conditions: read-out: IZ

SMILES	Activity [1]	Activity [2]	Activity [3]	Activity [4]	Activity [5]	Activity [6]	Activity [7]	Activity [8]	Activity [9]	Activity [10]	Activity [11]	Activity [12]	zone of inhibition at 100 µg/disc [13]	zone of inhibition at 200 µg/disc [14]	zone of inhibition at 100 µg/disc [15]	zone of inhibition at 200 µg/disc [16]	zone of inhibition at 100 µg/disc [17]	zone of inhibition at 200 µg/disc [18]	zone of inhibition at 100 µg/disc [19]	zone of inhibition at 200 µg/disc [20]	also measured
O=C(O)[C@H]1CSC(c2ccccc2O)=N1	1%	5%	22%	43%	27%	43%	32%	53%	8%	10%	8%	15%	10.8 mm	13.3 mm	6.7 mm	8.7 mm	20.2 mm	26.2 mm	0 mm	0 mm	zone of inhibition at 100 µg/disc [21]: 0 mm; zone of inhibition at 200 µg/disc [22]: 13 mm
O=C(O)[C@@H]1CSC(c2ccccc2O)=N1	6%	17%	12%	33%	36%	46%	32%	52%	8%	9%	5%	11%	14.9 mm	19.7 mm	8.2 mm	10.4 mm	22 mm	28.2 mm	0 mm	0 mm	zone of inhibition at 100 µg/disc [21]: 0 mm; zone of inhibition at 200 µg/disc [22]: 13 mm
